Article PMC7114262 (Antiviral Research, 2005)

Legend:
[1] = Cytotoxicity, tetrazolium dye assay, growing HEL monolayers; type: cell-based; conditions: human, growing HEL fibroblast monolayers
Summary of the method: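 Cytotoxicity in growing HEL fibroblasts: cells not serum-starved, about 10% confluent when compound was added. Viability read by tetrazolium colorimetric dye after 72 h of exposure, as absorbance at 470 nm relative to DMSO-matched control wells. CC50 obtained by linear regression of percent inhibition versus concentration, reported as mean ± standard deviation of quadruplicate experiments.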

[2] = Cytotoxicity, tetrazolium dye assay, static HEL monolayers; type: cell-based, human; conditions: human, static (confluent, serum-starved) HEL fibroblast monolayers
Summary of the method: (§1)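 Confluent HEL fibroblasts serum-starved 48 h, then exposed to a range of compound concentrations without virus or methylcellulose. After 72 h, viability read by tetrazolium colorimetric dye at 470 nm, as a percentage of DMSO-matched control wells. CC50 obtained by linear regression of percent inhibition against concentration, reported as mean ± standard deviation of quadruplicate experiments.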

Static HEL fibroblasts = assay: as above; type: cell-based, human; conditions: 20 μM (5.4 μg/ml) baicalein, 50 μM (13.5 μg/ml) genistein
Summary of the method: as §1

NF-κB = assay: EMSA of HCMV-mediated NF-κB activation; type: cell-based, human; conditions: 24 hpi; 20 μM baicalein, 50 μM genistein
HCMV DNA [3] = assay: HCMV DNA assay; type: cell-based, human cytomegalovirus
Summary of the method: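 Confluent HEL cells serum-starved 48 h, then infected with HCMV at 2–5 pfu/cell with or without compound; 50 μM ganciclovir served as control. At 72 hpi, wells were frozen in PBS at −80 °C and thawed. DNA was denatured in NaOH/NaCl, neutralized with Tris pH 7.0, and baked onto nitrocellulose. Serial dilutions were probed 14 h at 42 °C with 32P nick-translated Towne genomic DNA and read by autoradiography; four independent experiments.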

HCMV = conditions: ≤12 μM genistein, IE1-72 protein levels at 24 hpi; ref Slobbe-van Drunen et al., 1997; cited from earlier work
[4] = test system: HCMV proteins (IE1-72, IE2-86, UL84, UL94); assay: Western blot / immunoprecipitation of HCMV proteins in infected HEL cells; type: cell-based, human cytomegalovirus
HCMV DNA [5] = assay: Reversibility of antiviral effect after drug removal; type: cell-based, human cytomegalovirus; conditions: drug removed at 72 hpi; 20 μM baicalein, 50 μM genistein
Summary of the method: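 HEL cells infected with HCMV in presence of compound (20 or 50 μM) for 72 h. Medium then replaced with drug-free medium and replication allowed for a further 72 h. Viral DNA measured at 24 h intervals by 32P-probe dot blot hybridization; experiment reproduced twice.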

[6] = test system: cdk2, cyclin E, p53, and PCNA; assay: Immunoblot of HCMV-induced cell cycle regulatory proteins; type: cell-based, human; conditions: 24 hpi; 50 μM ganciclovir, 20 μM baicalein, 50 μM genistein
Summary of the method: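 Confluent, serum-starved HEL cells given compound (20 or 50 μM final; 50 μM ganciclovir control) from 1 h before and throughout HCMV infection. Harvested at 24 hpi in SDS sample buffer and run on 8–10% SDS-PAGE. Immunoblotted for cdk2, cyclin E, p53 and PCNA (milk block, primary overnight at 4 °C, HRP secondary, ECL). Bands quantified by densitometry of scanned films.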

[7] = persons on a high soy diet, estimated; ref Adlercreutz et al., 1993; cited from earlier work
[8] = test system: HCMV tegument protein pp65; assay: HCMV nuclear translocation, pp65 fluorescence microscopy; type: cell-based, human cytomegalovirus; conditions: 6 hpi; 20 μM baicalein, 50 μM genistein
Summary of the method: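 Confluent HEL fibroblasts on chamber slides, serum-starved overnight and chilled on ice. Ice-cold compound-containing or plain DMEM added 10 min before infection with HCMV at 2–5 pfu/cell ± compound: 1 h at 4 °C, then 1 h at 37 °C. Cells washed and kept 5 h at 37 °C ± compound. Methanol-fixed at −20 °C, stained with anti-pp65 (1:1000), fluorescein secondary (1:500) and DAPI; nuclear pp65 examined at 6 hpi.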

EGFR = EGFR (Homo sapiens, UniProt P00533); assay: HCMV-mediated EGFR tyrosine phosphorylation; type: cell-based; conditions: shortly after infection; 20 μM baicalein, 50 μM genistein
EGFR, sequence (P00533 25-1210): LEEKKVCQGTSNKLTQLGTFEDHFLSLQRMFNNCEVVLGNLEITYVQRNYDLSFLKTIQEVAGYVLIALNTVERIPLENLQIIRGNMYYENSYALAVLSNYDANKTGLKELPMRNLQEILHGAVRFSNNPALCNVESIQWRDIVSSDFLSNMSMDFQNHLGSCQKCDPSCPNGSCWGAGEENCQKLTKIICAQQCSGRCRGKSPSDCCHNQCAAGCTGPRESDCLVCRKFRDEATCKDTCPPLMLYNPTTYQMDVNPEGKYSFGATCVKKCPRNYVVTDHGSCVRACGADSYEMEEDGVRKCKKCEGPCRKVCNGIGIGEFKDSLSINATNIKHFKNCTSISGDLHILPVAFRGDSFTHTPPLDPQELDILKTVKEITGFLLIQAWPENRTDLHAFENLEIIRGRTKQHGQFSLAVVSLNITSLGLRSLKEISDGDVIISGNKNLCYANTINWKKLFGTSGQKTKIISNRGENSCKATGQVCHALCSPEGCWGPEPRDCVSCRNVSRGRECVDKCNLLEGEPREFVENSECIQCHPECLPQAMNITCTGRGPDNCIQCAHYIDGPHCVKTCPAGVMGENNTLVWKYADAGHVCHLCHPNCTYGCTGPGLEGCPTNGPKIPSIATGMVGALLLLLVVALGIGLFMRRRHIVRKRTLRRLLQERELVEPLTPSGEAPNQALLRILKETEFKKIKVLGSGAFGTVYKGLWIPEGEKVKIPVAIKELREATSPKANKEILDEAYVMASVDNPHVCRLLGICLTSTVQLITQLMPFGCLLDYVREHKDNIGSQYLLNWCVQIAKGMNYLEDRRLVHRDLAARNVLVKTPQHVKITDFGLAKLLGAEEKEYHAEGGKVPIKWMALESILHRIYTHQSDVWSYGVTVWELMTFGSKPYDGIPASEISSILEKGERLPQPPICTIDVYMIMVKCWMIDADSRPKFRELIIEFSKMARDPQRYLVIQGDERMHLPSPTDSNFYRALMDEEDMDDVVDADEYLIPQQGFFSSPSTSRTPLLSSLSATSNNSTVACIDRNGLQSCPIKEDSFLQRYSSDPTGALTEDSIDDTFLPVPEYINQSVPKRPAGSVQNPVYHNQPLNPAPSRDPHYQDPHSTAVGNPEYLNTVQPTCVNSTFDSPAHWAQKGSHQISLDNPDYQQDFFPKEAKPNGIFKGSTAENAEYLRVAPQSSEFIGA

## O=c1cc(-c2ccc(O)c(O)c2)oc2cc(O)cc(O)c12 [Luteolin]
[1]
  CC50 at 72 h: 62 ± 10 µM
[2]
  CC50 at 72 h: > 200 µM

## O=c1c(O)c(-c2ccc(O)c(O)c2)oc2cc(O)cc(O)c12 [Quercetin]
[1]
  CC50 at 72 h: > 400 µM
[2]
  CC50 at 72 h: > 400 µM

## O=C(O)[C@H]1O[C@@H](Oc2cc3oc(-c4ccccc4)cc(=O)c3c(O)c2O)[C@H](O)[C@@H](O)[C@@H]1O [Baicalin]
[1]
  CC50 at 72 h: > 400 µM
[2]
  CC50 at 72 h: > 400 µM

## O=c1cc(-c2ccc(O)cc2)oc2cc(O)cc(O)c12 [Apigenin]
[1]
  CC50 at 72 h: > 100 µM
[2]
  CC50 at 72 h: > 100 µM

## O=c1c(-c2ccc(O)cc2)coc2cc(O)cc(O)c12 [Genistein]
[1]
  CC50 at 72 h: 124 ± 52 µM
[2]
  CC50 at 72 h: > 200 µM
Static HEL fibroblasts
  Cytotoxicity in cell culture at concentration used for mechanism studies: did not display obvious cytotoxicity
NF-κB
  HCMV induction of NF-κB: absent
HCMV DNA [3]; Human betaherpesvirus 5, read-out: Inhibition of HCMV DNA replication
  inhibition at 50 µM: ~95%
HCMV
  Inhibition of HCMV replication: did not inhibit
[4]; 50 μM genistein, 24 hpi
  IE1-72 level: slightly lower levels
  Reduction of IE2-86 levels: ≤ 65%
[4]; 50 μM genistein, 48 and 72 hpi respectively
  UL84 and UL94 protein levels: nearly background levels
HCMV DNA [5]
  Reversibility of antiviral effects: fully
[6]
  HCMV-mediated increases in steady-state levels of cdk2, cyclin E, p53, and PCNA: inhibited
[7]
  Steady-state serum levels: 1 to 5 µM

## Nc1nc(O)c2ncn(COC(CO)CO)c2n1 [Ganciclovir]
[6]
  HCMV-mediated increases in steady-state levels of cdk2, cyclin E, p53, and PCNA: not affected

## O=c1c(O)c(-c2ccccc2)oc2cc(O)cc(O)c12 [Galangin]
[1]
  CC50 at 72 h: > 400 µM
[2]
  CC50 at 72 h: > 400 µM

## O=C1C[C@@H](c2ccc(O)cc2)Oc2cc(O)cc(O)c21 [Naringenin]
[1]
  CC50 at 72 h: > 100 µM
[2]
  CC50 at 72 h: > 100 µM

## O=c1c(-c2ccc(O)cc2)coc2cc(O)ccc12 [Daidzein]
[1]
  CC50 at 72 h: > 200 µM
[2]
  CC50 at 72 h: > 200 µM

## O=c1cc(-c2ccccc2)oc2cc(O)c(O)c(O)c12 [Baicalein]
[1]
  CC50 at 72 h: > 100 µM
[2]
  CC50 at 72 h: > 100 µM
Static HEL fibroblasts
  Cytotoxicity in cell culture at concentration used for mechanism studies: did not display obvious cytotoxicity
NF-κB
  HCMV induction of NF-κB: absent
HCMV DNA [3]; 20 μM baicalein, 72 hpi
  HCMV DNA level: reduced to nearly background levels
[8]
  Nuclear accumulation of pp65: blocked
EGFR
  HCMV-induced EGFR phosphorylation: reduced to background levels
[4]; 20 μM baicalein, immunoblot 24, 48, 72 hpi
  Levels of all three kinetic classes of HCMV proteins: reduced to nearly background levels
HCMV DNA [5]
  Reversibility of antiviral effects: poorly reversible
[6]
  HCMV-mediated increases in steady-state levels of cdk2, cyclin E, p53, and PCNA: inhibited
